Results: ChEMBL document CHEMBL1144585, “Synthesis and evaluation of N-acetyl-L-tyrosine based compounds as PPARalpha selective activators” (Eur J Med Chem, 2007)

Key:
[1] = biological target: T1, Peroxisome proliferator-activated receptor alpha (Homo sapiens) (UniProt Q07869); test: Agonist activity at human recombinant PPARalpha at 50 uM by GAL4 transactivation assay relative to control; assay type: functional
T1 sequence (whole entry): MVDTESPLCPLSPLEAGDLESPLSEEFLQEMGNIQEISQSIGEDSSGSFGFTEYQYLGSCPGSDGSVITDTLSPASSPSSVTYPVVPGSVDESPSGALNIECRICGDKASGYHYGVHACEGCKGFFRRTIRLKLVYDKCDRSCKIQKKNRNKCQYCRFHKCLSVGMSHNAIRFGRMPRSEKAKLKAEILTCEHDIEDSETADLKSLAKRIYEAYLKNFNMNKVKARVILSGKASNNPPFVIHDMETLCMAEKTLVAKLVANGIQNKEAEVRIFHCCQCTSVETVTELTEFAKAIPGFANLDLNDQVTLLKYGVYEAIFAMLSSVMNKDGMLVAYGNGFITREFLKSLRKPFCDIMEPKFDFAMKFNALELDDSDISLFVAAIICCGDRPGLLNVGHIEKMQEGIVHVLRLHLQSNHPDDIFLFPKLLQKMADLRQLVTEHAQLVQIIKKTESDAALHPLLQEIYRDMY
Method in brief: (§1)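 Cell-based transcription assay: cells transfected with a GAL4–PPAR chimeric receptor expression plasmid, with luciferase gene activation as the read-out. PPARα was tested at 50 µM against WY 14,643 as the reference. PPARγ was tested at 30 µM against rosiglitazone as the reference. Values are fold activation at the same concentration.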

[2] = biological target: T2, Peroxisome proliferator-activated receptor gamma (Homo sapiens) (UniProt P37231); test: Agonist activity at human recombinant PPARgamma at 30 uM by GAL4 transactivation assay relative to control; assay type: functional; method in brief: as §1
T2 sequence (whole entry): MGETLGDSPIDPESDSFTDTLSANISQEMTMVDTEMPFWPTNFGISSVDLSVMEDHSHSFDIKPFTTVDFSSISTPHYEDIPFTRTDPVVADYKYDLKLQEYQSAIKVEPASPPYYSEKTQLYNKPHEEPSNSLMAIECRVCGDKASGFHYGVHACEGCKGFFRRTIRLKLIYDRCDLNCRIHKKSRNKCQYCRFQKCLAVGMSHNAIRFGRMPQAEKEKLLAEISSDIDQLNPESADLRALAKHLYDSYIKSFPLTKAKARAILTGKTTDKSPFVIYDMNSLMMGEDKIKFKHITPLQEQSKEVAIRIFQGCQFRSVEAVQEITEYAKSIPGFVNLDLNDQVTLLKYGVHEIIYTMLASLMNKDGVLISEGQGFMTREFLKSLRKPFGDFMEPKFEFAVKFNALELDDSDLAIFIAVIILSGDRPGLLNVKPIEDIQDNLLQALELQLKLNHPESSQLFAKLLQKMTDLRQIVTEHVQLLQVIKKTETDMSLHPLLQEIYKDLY

Row | Fold change [1] | Fold change [2] | SMILES
1 | 2.5 | 1.2 | CC(=O)N[C@@H](Cc1ccc(OCCC(=O)Nc2ccccc2C(F)(F)F)cc1)C(=O)O
2 | – | 27.2 | CN(CCOc1ccc(CC2SC(=O)NC2=O)cc1)c1ccccn1 (stereo not given)
3 | 2.9 | 1.1 | CCOC(=O)[C@H](Cc1ccc(OCCN(CC)c2cccc(C)c2)cc1)NC(C)=O
4 | 2.3 | 0.8 | CCOC(=O)[C@H](Cc1ccc(OCc2c3ccccc3cc3ccccc23)cc1)NC(C)=O
5 | 1 | 1.8 | CCOC(=O)[C@H](Cc1ccc(OCCC(=O)Nc2ccccc2C(F)(F)F)cc1)NC(C)=O
6 | 3.1 | 1.3 | CC(=O)N[C@@H](Cc1ccc(OCc2c3ccccc3cc3ccccc23)cc1)C(=O)O
7 | 2.4 | 1.3 | CCOC(=O)[C@H](Cc1ccc(OCc2ccc(OC)cc2)cc1)NC(C)=O
8 | 4.6 | 2.4 | CC(=O)N[C@@H](Cc1ccc(OCCOc2ccc(C(=O)c3ccc(Cl)cc3)cc2)cc1)C(=O)O
9 | 2 | 1 | CCOC(=O)[C@H](Cc1ccc(OCc2ccc(Cl)cc2)cc1)NC(C)=O
10 | 3.3 | 0.9 | CCOC(=O)[C@H](Cc1ccc(OCCOc2ccc(C(=O)c3ccc(Cl)cc3)cc2)cc1)NC(C)=O
11 | 4.4 | 5.4 | COc1ccc(COc2ccc(C[C@H](NC(C)=O)C(=O)O)cc2)cc1
12 | 1.6 | 5.4 | CCOC(=O)[C@H](Cc1ccc(OCCn2c3ccccc3c3ccccc32)cc1)NC(C)=O
13 | 4.2 | – | Cc1cccc(Nc2cc(Cl)nc(SCC(=O)O)n2)c1C
14 | 3.4 | 4.2 | CC(=O)N[C@@H](Cc1ccc(OCCn2c3ccccc3c3ccccc32)cc1)C(=O)O
15 | 3.2 | 1.4 | CCN(CCOc1ccc(C[C@H](NC(C)=O)C(=O)O)cc1)c1cccc(C)c1
16 | 3 | 1.9 | CC(=O)N[C@@H](Cc1ccc(OCc2ccc(Cl)cc2)cc1)C(=O)O
